Data reported in ChEMBL document CHEMBL1154638, “14beta-Arylpropiolylamino-17-cyclopropylmethyl-7,8-dihydronormorphinones and related opioids. Further examples of pseudoirreversible mu opioid receptor antagonists” (J Med Chem, 2009).
Activity calls are given as the source filed them. The rule behind the calls is not given here.

How the values were obtained:
[1] = molecular target: T1, Kappa-type opioid receptor (Homo sapiens, UniProt P41145); test: Agonist activity at human kappa opioid receptor expressed in CHO cells assessed as [35S]GTPgammaS binding; type: functional, cell-based
Procedure, shortened: (§1)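 Membranes from CHO cells transfected with individual recombinant human opioid receptors (mu, delta or kappa). Ligand-stimulated [35S]GTPγS binding is measured at each receptor type, for agonist stimulation and for antagonism. At kappa, agonist efficacy is expressed as % stimulation relative to U69593, alongside EC50.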

Mus musculus [2] = test: Antinociceptive activity in Swiss mouse assessed as inhibition of acetic acid-induced writhing at 0.32 mg/kg, ip by writhing assay in presence of mu opioid receptor antagonist M-CAM; type: functional, organism-based; parameters: dose 0.32 mg/kg
[3] = molecular target: T2, Delta-type opioid receptor (Homo sapiens, UniProt P41143); test: Agonist activity at human delta opioid receptor expressed in CHO cells assessed as [35S]GTPgammaS binding; type: functional, cell-based; procedure, shortened: as §1
Mus musculus [4] = test: Antinociceptive activity in Swiss mouse assessed as inhibition of acetic acid-induced writhing at 0.32 mg/kg, ip by writhing assay; type: functional, organism-based; parameters: dose 0.32 mg/kg
[5] = molecular target: T2, Delta-type opioid receptor; test: Agonist activity at human delta opioid receptor expressed in CHO cells assessed as [35S]GTPgammaS binding relative to DPDPE; type: functional, cell-based; procedure, shortened: as §1
[6] = molecular target: T1, Kappa-type opioid receptor; test: Agonist activity at human kappa opioid receptor expressed in CHO cells assessed as [35S]GTPgammaS binding relative to U69593; type: functional, cell-based; procedure, shortened: as §1
[7] = molecular target: T2, Delta-type opioid receptor; test: Displacement of [3H]DPDPE from human recombinant delta opioid receptor expressed in CHO cells by liquid scintillation counting; type: cell-based
Procedure, shortened: (§2)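 Competitive displacement binding uses membranes from CHO cells expressing recombinant human opioid receptors. Radioligands are [3H]DAMGO for mu and [3H]DPDPE for delta. Ki is reported in nM as the mean of two experiments, each run in triplicate.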

[8] = molecular target: T1, Kappa-type opioid receptor; test: Displacement of [3H]U69593 from human recombinant kappa opioid receptor expressed in CHO cells by liquid scintillation counting; type: cell-based
Mu-type opioid receptor = Mu-type opioid receptor (Homo sapiens, UniProt P35372); test: Displacement of [3H]DAMGO from human recombinant mu opioid receptor expressed in CHO cells by liquid scintillation counting; type: cell-based; procedure, shortened: as §2
Mus musculus [9] = test: Antinociceptive activity in Swiss mouse assessed as inhibition of acetic acid-induced writhing at 0.32 mg/kg, ip by writhing assay in presence of kappa opioid receptor antagonist norBNI; type: functional, organism-based; parameters: dose 0.32 mg/kg
Mus musculus [10] = test: Antinociceptive activity in Swiss mouse assessed as tail withdrawal response at 3.2 mg/kg, ip by warm-water tail-withdrawal assay; type: functional, organism-based; parameters: dose 3.2 mg/kg
Procedure, shortened: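 Mouse warm-water (50 °C) tail-withdrawal assay. Compound was given across a dose range, and antinociception was expressed as a percentage of the maximum possible effect.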

Mus musculus [11] = test: Antinociceptive activity in Swiss mouse assessed as inhibition of acetic acid-induced writhing at 0.32 mg/kg, ip by writhing assay in presence of delta opioid receptor antagonist naltrindole; type: functional, organism-based; parameters: dose 0.32 mg/kg
Mus musculus [12] = type: functional, organism-based; parameters: dose 3.2 mg/kg; conditions: Swiss, 3.2 mg/kg
Mus musculus [13] = test: Antinociceptive activity against acetic acid-induced writhing in Swiss mouse assessed as reversal of mu opioid receptor agonist morphine response at 1 mg/kg, ip by writhing assay; type: functional, organism-based; parameters: dose 1 mg/kg
Mus musculus [14] = test: Antinociceptive activity against acetic acid-induced writhing in Swiss mouse assessed as reversal of […] response at 1 mg/kg, ip by writhing assay; type: functional, organism-based; parameters: dose 1 mg/kg
Mus musculus [15] = test: Antinociceptive activity against acetic acid-induced writhing in Swiss mouse assessed as reversal of mu opioid receptor agonist morphine response at 3.2 mg/kg, ip by writhing assay; type: functional, organism-based; parameters: dose 3.2 mg/kg
Procedure, shortened: (§3)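 Mouse abdominal stretch assay. […] Stretches were counted, with saline as vehicle. Statistics used one-way ANOVA with Dunnett's post hoc test versus agonist alone and versus test ligand alone.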

Mus musculus [16] = test: Antinociceptive activity against acetic acid-induced writhing in Swiss mouse assessed as reversal of […] response at 3.2 mg/kg, ip by writhing assay; type: functional, organism-based; parameters: dose 3.2 mg/kg; procedure, shortened: as §3
Mus musculus [17] = type: functional, organism-based; parameters: dose 1 mg/kg; conditions: Swiss, 1 mg/kg
Mus musculus [18] = test: Antinociceptive activity in Swiss mouse assessed as tail withdrawal response at 100 mg/kg, ip after 3 days by warm-water tail-withdrawal assay; type: functional; conditions: route intraperitoneal
Mus musculus [19] = test: Antinociceptive activity in Swiss mouse assessed as tail withdrawal response at 100 mg/kg, ip after 30 mins by warm-water tail-withdrawal assay; type: functional; conditions: route intraperitoneal
[20] = Displacement of [3H]DPDPE from human recombinant delta opioid receptor expressed in CHO cells by liquid scintillation counting
Mus musculus [21] = test: Antinociceptive activity in Swiss mouse assessed as tail withdrawal response at 100 mg/kg, ip after […] by warm-water tail-withdrawal assay; type: functional; conditions: route intraperitoneal

T2 sequence (P41143 whole entry): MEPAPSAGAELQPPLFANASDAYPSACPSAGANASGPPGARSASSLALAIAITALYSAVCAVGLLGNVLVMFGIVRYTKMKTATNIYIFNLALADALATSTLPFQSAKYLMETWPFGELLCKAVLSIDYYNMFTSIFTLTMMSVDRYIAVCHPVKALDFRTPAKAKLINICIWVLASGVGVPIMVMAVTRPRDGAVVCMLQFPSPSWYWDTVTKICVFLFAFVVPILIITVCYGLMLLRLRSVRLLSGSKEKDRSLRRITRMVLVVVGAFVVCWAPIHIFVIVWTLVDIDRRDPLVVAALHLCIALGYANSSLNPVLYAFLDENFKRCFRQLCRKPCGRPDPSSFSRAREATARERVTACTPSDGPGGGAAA
Mu-type opioid receptor, sequence (P35372 whole entry): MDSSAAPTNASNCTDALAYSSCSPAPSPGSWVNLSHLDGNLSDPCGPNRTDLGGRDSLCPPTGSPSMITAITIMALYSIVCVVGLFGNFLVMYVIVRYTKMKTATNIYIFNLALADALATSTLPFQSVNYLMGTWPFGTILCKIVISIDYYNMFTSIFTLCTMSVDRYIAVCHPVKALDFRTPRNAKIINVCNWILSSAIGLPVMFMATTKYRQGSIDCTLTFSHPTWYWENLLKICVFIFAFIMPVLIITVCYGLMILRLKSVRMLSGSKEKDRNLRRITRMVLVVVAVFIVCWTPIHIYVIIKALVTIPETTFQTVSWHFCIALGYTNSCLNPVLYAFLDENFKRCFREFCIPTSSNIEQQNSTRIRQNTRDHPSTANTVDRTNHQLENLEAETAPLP
T1 sequence (P41145 whole entry): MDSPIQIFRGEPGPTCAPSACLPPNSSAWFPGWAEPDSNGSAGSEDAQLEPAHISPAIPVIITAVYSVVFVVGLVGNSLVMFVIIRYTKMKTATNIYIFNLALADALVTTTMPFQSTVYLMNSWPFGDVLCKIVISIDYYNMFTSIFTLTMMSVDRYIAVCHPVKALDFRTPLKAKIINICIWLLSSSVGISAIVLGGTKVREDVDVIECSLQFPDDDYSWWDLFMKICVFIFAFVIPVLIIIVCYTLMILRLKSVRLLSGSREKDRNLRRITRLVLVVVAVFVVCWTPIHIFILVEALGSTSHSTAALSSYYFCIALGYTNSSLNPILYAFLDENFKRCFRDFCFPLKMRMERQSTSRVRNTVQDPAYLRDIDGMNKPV

| Compound | EC50 [1] [nM] | Activity [6] [%] | Ki [7] [nM] | Ki [8] [nM] | Ki (Mu-type opioid receptor) [nM] | also measured |
| --- | --- | --- | --- | --- | --- | --- |
| COc1ccc2c3c1O[C@H]1C(=O)CC[C@@]4(NC(=O)C#Cc5ccccc5)[C@@H](C2)N(CC2CC2)CC[C@]314 | 3.18 | 77 | 28.3 | 7.86 | 1.46 | Activity (Mus musculus [2]): inactive; EC50 [3]: 75.1 nM; Activity (Mus musculus [4]): Active; Activity [5]: 47%; Activity (Mus musculus [9]): Active; Activity (Mus musculus [10]): Active; Activity (Mus musculus [11]): Active |
| O=C(C#Cc1ccc(Cl)cc1)N[C@@]12CCC(=O)[C@@H]3Oc4c(O)ccc5c4[C@@]31CCN(CC1CC1)[C@@H]2C5 |  |  | 5.41 | 2.73 | 3.75 | Activity (Mus musculus [12]): Active; Activity (Mus musculus [13]): Active; Activity (Mus musculus [14]): Active; Activity (Mus musculus [15]): Active; Activity (Mus musculus [16]): Active; Activity (Mus musculus [17]): Active; Activity (Mus musculus [18]): 20%; Activity (Mus musculus [19]): 0% |
| O=C1CC[C@@]2(NCC#Cc3ccc(Cl)cc3)[C@H]3Cc4ccc(O)c5c4[C@@]2(CCN3CC2CC2)[C@H]1O5 |  |  | 3.26 | 2.89 | 0.97 |  |
| COc1ccc2c3c1O[C@H]1C(=O)CC[C@@]4(NC/C=C/c5ccc(Cl)cc5)[C@@H](C2)N(CC2CC2)CC[C@]314 |  |  |  | 53.6 | 0.7 | Ki [20]: 44.5 nM |
| COc1ccc2c3c1O[C@H]1C(=O)CC[C@@]4(NCC#Cc5ccc(Cl)cc5)[C@@H](C2)N(CC2CC2)CC[C@]314 |  |  | 136 | 74.4 | 9.68 |  |
| O=C(C#Cc1ccccc1)N[C@@]12CCC(=O)[C@@H]3Oc4c(O)ccc5c4[C@@]31CCN(CC1CC1)[C@@H]2C5 | 0.3 | 21 | 1.6 | 1.12 | 1.31 | Activity (Mus musculus [21]): 0% |
| COc1ccc2c3c1O[C@H]1C(=O)CC[C@@]4(NC(=O)C#Cc5ccc(Cl)cc5)[C@@H](C2)N(CC2CC2)CC[C@]314 | 20 | 25 | 65.2 | 13.7 | 7.43 | Activity (Mus musculus [19]): 0% |
